Measurements gathered from unrelated publications.
Lines come from different studies, so protocols differ.
Effect on: metabolic stability
Species: human
Sample: liver microsomes

| SMILES | conditions | microsomal CLint |
| --- | --- | --- |
| Cc1cc(Nc2ccnc3ccc(-c4ccc(S(=O)(=O)N5CCOCC5)cc4)cc23)sn1 |  | 115 µL/min/mg |
| COc1cccc(-c2nc3ccccn3c2Nc2ccc(F)cc2)n1 | 3 µM, pH 7.4 | 137 µL/min/mg |
| C[C@H](N)c1cc(Cl)ccc1Cn1c(=S)[nH]c(=O)c2[nH]ccc21 |  | < 3 µL/min/mg |
| C=CCn1c(=O)c2cnc(Nc3ccc(N4CCN(C)CC4)cc3)nc2n1-c1cccc(C(C)(C)O)n1 |  | 17 µL/min/mg |
| CCOC(=O)c1c(-c2cccc(Br)c2)[nH]c2cc(OC)c(F)cc2c1=O | 19.8 µM, pH 7.4 | < 4 µL/min/mg |
| C[C@@H](C(=O)NC1Cc2ccccc2C1)c1ccccc1 | 1 µM, 1 h | 105 µL/min/mg |
| Cc1cc(Nc2ccc(C(F)(F)F)cc2)c2ccccc2n1 |  | 4.8 µL/min/mg |
| CCc1nnc(Nc2ccnc3ccc(-c4ccc(S(=O)(=O)N5CCOCC5)cc4)cc23)s1 |  | 59.3 µL/min/mg |
| Cc1cc(NC(=O)Nc2ccc3c(c2)OC(F)(F)O3)cc(C(F)(F)F)n1 |  | < 7 µL/min/mg |
| Cc1nnc(Nc2ccnc3ccc(-c4ccc(S(=O)(=O)N5CCOCC5)cc4)cc23)nc1C |  | 114 µL/min/mg |
| COc1ccc(-c2c(C)[nH]c3cc(OC)c(Cl)cc3c2=O)cc1 | 1 µM | < 7 µL/min/mg |
| Fc1ccc(Nc2c(Cn3cccn3)nc3ccccn23)cc1 | 3 µM, pH 7.4 | 45 µL/min/mg |
| COc1cc2[nH]c(C)c(-c3ccc(O)cc3)c(=O)c2cc1Cl | 1 µM | < 7 µL/min/mg |
| O=C(C1CCSCC1)N1CC(=O)N2CCc3ccccc3[C@@H]2C1 | 0.1 µM, pH 7.4 | 28 µL/min/mg |
| Cc1cc(Nc2ccnc3ccc(-c4ccc(S(=O)(=O)N5CCOCC5)cc4)cc23)on1 |  | 69.8 µL/min/mg |
| COc1cc2[nH]c(C)c(-c3ccc(F)cc3)c(=O)c2cc1Cl | 1 µM | 31 µL/min/mg |
| Cc1cccc(CNc2nc(-c3ccccn3)nc3ccccc23)n1 |  | 63 µL/min/mg |
| COc1ccc(Nc2ccnc3ccc(-c4ccc(S(=O)(=O)N5CCOCC5)cc4)cc23)cc1C |  | 131 µL/min/mg |
| c1ccc(-c2nc3n(c2-c2ccncc2)CCC3)nc1 | 3 µM, pH 7.4 | 26 µL/min/mg |
| CCOCCOc1ccnc2ccc(-c3ccc(S(=O)(=O)N4CCOCC4)cc3)cc12 |  | > 300 µL/min/mg |
| COc1cc2[nH]c(C)c(-c3ccc(OC(F)(F)F)cc3)c(=O)c2cc1Cl | 1 µM | < 7 µL/min/mg |
| Fc1ccc(Nc2c(-c3ccccn3)nc3ccccn23)c(F)c1 | 3 µM, pH 7.4 | 96 µL/min/mg |
| COc1cc2[nH]c(C)c(-c3ccc(-c4ccccc4)cc3)c(=O)c2cc1Cl | 1 µM | 14 µL/min/mg |
| CN(C)C(=N)N=C(N)N |  | 1.5 µL/min/mg |

| SMILES | conditions | microsomal CLint |
| --- | --- | --- |
| c1ccc(-c2nc3n(c2-c2cccnc2)CCC3)nc1 | 3 µM, pH 7.4 | 24 µL/min/mg |
| COc1cc2[nH]c(C)c(-c3ccc(N4CCN(C)CC4)nc3)c(=O)c2cc1Cl | 1 µM | 34 µL/min/mg |
| Fc1ccc(Nc2c(-c3ncccc3F)nc3ccccn23)cc1 | 3 µM, pH 7.4 | 86 µL/min/mg |
| O=C(N[C@H](Cc1ccccc1)C(=O)Nc1ccccc1N1CCOCC1)c1cccs1 | 2 µM, 40 min, pH 7.4 | 1370 µL/min/mg |
| Cc1cnc(Nc2ccnc3ccc(-c4ccc(S(=O)(=O)N5CCOCC5)cc4)cc23)s1 |  | 76.3 µL/min/mg |
| CCOc1ccc2ccc(=O)oc2c1 | 1 µM, pH 7.4 | 146 µL/min/mg |
| c1ccc(-c2nc(N3CCc4cccnc4C3)c3ccccc3n2)nc1 |  | 64 µL/min/mg |
| CN(c1ccc(F)cc1)c1c(-c2ccc(F)cn2)nc2ccccn12 | 3 µM, pH 7.4 | 220 µL/min/mg |
| Cc1cc(Nc2ccc(S(F)(F)(F)(F)F)cc2)n2nc(C(C)(F)F)nc2n1 | 1 µM, pH 7.4 | < 6 µL/min/mg |
| C[C@H](C(=O)N[C@@H]1COc2ccccc2[C@H]1S(C)(=O)=O)c1ccc(F)cc1 | 1 µM | 2 µL/min/mg |
| CCOC(=O)c1c(-c2cccc(Cl)c2)[nH]c2cc(OC)c(F)cc2c1=O | 19.8 µM, pH 7.4 | < 4 µL/min/mg |
| c1ccc(CN2CCN(c3nc(-c4ccccn4)nc4ccccc34)CC2)cc1 |  | 136 µL/min/mg |
| Clc1cccc(-c2c(-c3ccccn3)nc3n2CCC3)c1 | 3 µM, pH 7.4 | 140 µL/min/mg |
| c1ccc(-c2nc(N3CCCC(c4ccccn4)C3)c3ccccc3n2)nc1 (centres unmarked) |  | 113 µL/min/mg |
| Cc1cc(Nc2ccc(S(F)(F)(F)(F)F)cc2)n2nc(C(F)(F)F)nc2n1 | 1 µM, pH 7.4 | < 6 µL/min/mg |
| FC(F)(F)c1ccccc1-c1nc(N2CCC(c3ccccn3)C2)c2ccccc2n1 (centres unmarked) |  | 199 µL/min/mg |
| Cc1cc(Nc2ccc(C(F)(F)F)cc2)n2nc(C(F)(F)F)nc2n1 | 1 µM, pH 7.4 | < 6 µL/min/mg |
| Fc1ccccc1-c1nc(N2CCC(c3ccccn3)C2)c2ccccc2n1 (centres unmarked) |  | 186 µL/min/mg |
| COc1cc2[nH]c(C)c(-c3ccc(OC(C)C)cc3)c(=O)c2cc1Cl | 1 µM | 8 µL/min/mg |
| Cn1cc(-c2nc(N3CCC(c4ccccn4)C3)c3ccccc3n2)cn1 (centres unmarked) |  | 118 µL/min/mg |
| COc1cc2[nH]c(C)c(-c3cccc(CO)c3)c(=O)c2cc1Cl | 1 µM | < 7 µL/min/mg |
| Fc1cccc(F)c1-c1nc(N2CCC(c3ccccn3)C2)c2ccccc2n1 (centres unmarked) |  | 114 µL/min/mg |
| O=S(=O)(c1ccc(-c2ccc3nccc(Nc4ccc5[nH]nnc5c4)c3c2)cc1)N1CCOCC1 |  | 52 µL/min/mg |
